In PMC3000598 (Phytochemistry letters, 2008) one finds IC50, COX-1 inhibition and 5-LOX inhibition data, which are given here for two molecules.

pIC50: −log10 of the molar value.

Test [1] has as its system 5-LOX catalyzed LTB4 formation. The test can be described thus: In vitro assay for leukotriene. It counts as cell-based. The following applies: Homo sapiens, Leukocyte, 10 min, read-out: IC50 5-LOX mediated LTB4 formation. The gist of the method:
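Human venous-blood polymorphonuclear leukocytes isolated by sedimentation rate and lysis tolerance; viability checked by 0.4% trypan blue. Cells (4500 cells/mL) were incubated with the ethanol-dissolved test compound, CaCl2, A23187 and arachidonic acid for 10 min at 37 °C with shaking. The reaction was stopped with 10% HCO2H, and LTB4 was measured by competitive EIA.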

A further test deals with COX-1. The note with it: cellular as well as cell-free assays; ref Albert et al. (2002); cited from earlier work.
The next test deals with 5-LOX. The note with it: cellular as well as cell-free assays; ref Albert et al. (2002); cited from earlier work.

Broadly, the pIC50 is the negative decadic logarithm of the IC50, by convention in mol/L. As for `CC(c1cc2ccccc2s1)N(O)C(N)=O` (stereo not drawn) [Zileuton], in test [1], the pIC50 was 5.30. Turning to `CC(C)=CCC[C@]1(C)[C@@H](CC=C(C)C)C[C@@]2(CC=C(C)C)C(=O)[C@]1(C(=O)C(C)C)C(=O)C(CC=C(C)C)=C2O` [hyperforin], the COX-1 inhibition result in the test on COX-1 is on record as “dual COX-1/5-LOX inhibitor”. In the test with 5-LOX, the 5-LOX inhibition result is reported as “dual COX-1/5-LOX inhibitor”.
